From ChEMBL document CHEMBL1131066, “2-Substituted aminopyrido[2,3-d]pyrimidin-7(8H)-ones. structure-activity relationships against selected tyrosine kinases and in vitro and in vivo anticancer activity” (J Med Chem, 1998)
Values joined by “and” are separate entries in the source; they are usually repeats but may differ in a detail not shown here. Equal entries are not always repeated.

Assays:
C6 [1] = test: Weight change of C6 glioma tumor cells in mice at 100 mg/kg peroral dose, days 1-15 administration; format: functional, organism-based; set-up: dose 100 mg/kg; conditions: Mus musculus
How it was run: (§1)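 Tumor-bearing nude mice (NCr nu/nu, 18–22 g, 6–8 per group) were implanted in the right axilla with tumor fragments on day 0 and dosed by average cage weight. Vehicle was 50 mM sodium lactate pH 4.0, or 0.5% methyl cellulose suspension; cisplatin was given in saline. Host body weight change is given as the maximum treatment-related weight loss.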

C6 [2] = test: C6 glioma cell growth in soft agar with discontinued treatment; format: functional, cell-based; conditions: Rattus norvegicus
How it was run: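 C6 rat glioma cells (F10 Ham's, 15% horse serum, 2.5% fetal calf serum) exposed to a range of concentrations for 3 days, washed free of inhibitor, plated in drug-free soft agar. Colonies stained and counted after two weeks. IC50; mean of two experiments, each in duplicate.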

C6 [3] = test: C6 glioma cell growth in soft agar with continuous treatment; format: functional, cell-based; conditions: Rattus norvegicus
How it was run: (§2)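 C6 rat glioma cells (F10 Ham's with 15% horse serum, 2.5% fetal calf serum) exposed 3 days to a concentration series, then plated in soft agar with compound still present at the same concentration; colonies stained and counted after two weeks. IC50; mean of two experiments, each in duplicate.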

C6 [4] = test: (§3) Inhibition of C6 cell proliferation in sulforhodamine B assay; format: functional, cell-based; conditions: Rattus norvegicus
How it was run: (§4)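 C6 rat glioma cells (F10 Ham's, 15% horse serum, 2.5% fetal calf serum) seeded and allowed 24 h to attach, then given serial 2-fold compound dilutions; 4 d at 37 °C, 5% CO2; growth read by sulforhodamine B staining. IC50; mean of two experiments, each in triplicate.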

C6 [5] = test: C6 cell growth in soft agar with discontinued treatment; format: functional, cell-based, Rattus norvegicus; conditions: Rattus norvegicus, C6
How it was run: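 C6 rat glioma cells given 3-day exposure to a concentration series, then washed free of inhibitor and plated in drug-free soft agar; colonies stained and counted after two weeks. IC50; mean of two experiments, each in duplicate.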

C6 [6] = test: C6 cell growth in soft agar with continuous treatment; format: functional, cell-based, Rattus norvegicus; conditions: Rattus norvegicus, C6; how it was run: as §2
C6 [7] = test: as §3; format: functional, cell-based, Rattus norvegicus; conditions: Rattus norvegicus, C6; how it was run: as §4
[8] = biological target: T1, Platelet-derived growth factor receptor (PDGFr) (Rattus norvegicus, UniProt P20786+Q05030); test: Inhibition of PDGF-induced autophosphorylation of PDGF-R in C6 cells
C6 [9] = test: Difference in days for treated (T) and control (C) C6 glioma cell tumors to reach 750 mg in mice at 100 mg/kg peroral dose, days 1-15 administration; format: functional, Mus musculus; conditions: route oral
How it was run: (§5)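 Nude mice (NCr nu/nu), 18–22 g, 6–8 per group, randomized and implanted with serially passaged tumor fragments in the right axilla on day 0. Dosed by average cage weight. Vehicle was 50 mM sodium lactate buffer, pH 4.0, or a 0.5% methyl cellulose suspension for one compound. Cisplatin was given in saline. T − C is the difference in days for treated and control tumors to reach 750 mg.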

COLO 205 [10] = test: Difference in days for treated (T) and control (C) COLO 205 cell tumors to reach 750 mg in mice at 200 mg/kg ip dose, days 14-28 administration; format: functional, Mus musculus; conditions: route intraperitoneal; how it was run: as §5
COLO 205 [11] = test: Weight change of COLO 205 cell tumors in mice at 200 mg/kg ip dose, days 14-28 administration; format: functional, Mus musculus; conditions: route intraperitoneal; how it was run: as §1
[12] = biological target: Epidermal growth factor receptor (Homo sapiens, UniProt P00533); test: Inhibitory concentration was evaluated against epidermal growth factor receptor (EGFr) tyrosine kinase
SK-OV-3 [13] = test: Weight change of SK-OV-3 cell tumors in mice at 200 mg/kg peroral dose, days 20-34 administration; format: functional; conditions: route intraperitoneal, in the assay text read “intraperitoneal” for “peroral”
HT-29 [14] = test: Difference in days for treated (T) and control (C) HT-29 cell tumors to reach 750 mg in mice at 200 mg/kg ip dose, days 15-29 administration; format: functional, Mus musculus; conditions: route intraperitoneal; how it was run: as §5
HT-29 [15] = test: Net reduction in tumor burden between first and last treatments of HT-29 cell tumors in mice at 200 mg/kg ip dose, days 15-29 administration; format: functional, Mus musculus; conditions: route intraperitoneal
How it was run: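 NCr nu/nu nude mice (18–22 g, 6–8 per group, randomized) had tumor fragments, kept by serial passage in nude mice, implanted in the right axilla on day 0. Mice were dosed by average cage weight on the listed days, over a range from toxic to ineffective doses. Vehicle was 50 mM sodium lactate pH 4.0 or 0.5% methyl cellulose suspension. Net log cell kill was taken between first and last treatments.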

HT-29 [16] = test: Weight change of HT-29 cell tumors in mice at 200 mg/kg ip dose, days 15-29 administration; format: functional, Mus musculus; conditions: route intraperitoneal; how it was run: as §1
SK-OV-3 [17] = test: Difference in days for treated (T) and control (C) SKOV-3 cell tumors to reach 750 mg in mice at 200 mg/kg ip dose, days 20-34 administration; format: functional; conditions: route intraperitoneal; how it was run: as §5
NIH3T3 = test: Inhibition of NIH3T3 proliferation by sulforhodamine B assay; format: functional, cell-based, Mus musculus; conditions: nih3t3
[18] = biological target: T2, Platelet-derived growth factor receptor beta (Mus musculus, UniProt P05622); test: Inhibitory concentration was evaluated against Platelet-derived growth factor receptor beta (PDGFr) tyrosine kinase
[19] = biological target: T2, Platelet-derived growth factor receptor beta; test: Inhibition of Platelet-derived growth factor receptor (PDGFr)
How it was run: (§6)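 Recombinant kinases (PDGFr-β, FGFr-1, c-Src), enzyme inhibition IC50. Mean of at least two separate determinations, each done in triplicate; replicate values typically varied under 30%.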

[20] = biological target: T1, Platelet-derived growth factor receptor (PDGFr); test: Inhibition of Platelet-derived growth factor receptor autophosphorylation in C6 cells; format: functional, cell-based
How it was run: (§7)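 Serum-starved 24 h (C6 rat glioma; PDGF-B-transfected NIH3T3), incubated 2 h with a range of concentrations, then stimulated 5 min with 25 ng/mL PDGF-BB. Lysates or immunoprecipitates Western blotted with antiphosphotyrosine antibody, ECL detection. IC50.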

[21] = biological target: T3, Platelet-derived growth factor receptor (Mus musculus, UniProt P05622+P26618); test: (§8) Inhibition of Platelet-derived growth factor receptor autophosphorylation in NIH3T3 cells; format: functional, cell-based; how it was run: as §7
[22] = biological target: T3, Platelet-derived growth factor receptor; test: as §8; format: functional, cell-based; how it was run: as §7; remark: listed apart in the source
[23] = biological target: Proto-oncogene tyrosine-protein kinase Src (Homo sapiens, UniProt P12931); test: Inhibition of c-Src tyrosine kinase; how it was run: as §6
Mus musculus [24] = test: Difference in days for treated (T) and control (C) PDGF-transfected mouse fibroblast tumors to reach 750 mg in mice at 100 mg/kg peroral dose, days 1-15 administration; format: functional; conditions: route intraperitoneal, in the assay text read “intraperitoneal” for “peroral”; how it was run: as §5
[25] = biological target: Proto-oncogene tyrosine-protein kinase Src (Gallus gallus, UniProt P00523); test: Inhibition of avian c-Src tyrosine kinase
Mus musculus [26] = test: Net reduction in tumor burden between the first and last treatments of PDGF-transfected fibroblast cells in mice at 100 mg/kg intraperitoneal dose, days 1-15 administration

T2 sequence (P05622 whole entry): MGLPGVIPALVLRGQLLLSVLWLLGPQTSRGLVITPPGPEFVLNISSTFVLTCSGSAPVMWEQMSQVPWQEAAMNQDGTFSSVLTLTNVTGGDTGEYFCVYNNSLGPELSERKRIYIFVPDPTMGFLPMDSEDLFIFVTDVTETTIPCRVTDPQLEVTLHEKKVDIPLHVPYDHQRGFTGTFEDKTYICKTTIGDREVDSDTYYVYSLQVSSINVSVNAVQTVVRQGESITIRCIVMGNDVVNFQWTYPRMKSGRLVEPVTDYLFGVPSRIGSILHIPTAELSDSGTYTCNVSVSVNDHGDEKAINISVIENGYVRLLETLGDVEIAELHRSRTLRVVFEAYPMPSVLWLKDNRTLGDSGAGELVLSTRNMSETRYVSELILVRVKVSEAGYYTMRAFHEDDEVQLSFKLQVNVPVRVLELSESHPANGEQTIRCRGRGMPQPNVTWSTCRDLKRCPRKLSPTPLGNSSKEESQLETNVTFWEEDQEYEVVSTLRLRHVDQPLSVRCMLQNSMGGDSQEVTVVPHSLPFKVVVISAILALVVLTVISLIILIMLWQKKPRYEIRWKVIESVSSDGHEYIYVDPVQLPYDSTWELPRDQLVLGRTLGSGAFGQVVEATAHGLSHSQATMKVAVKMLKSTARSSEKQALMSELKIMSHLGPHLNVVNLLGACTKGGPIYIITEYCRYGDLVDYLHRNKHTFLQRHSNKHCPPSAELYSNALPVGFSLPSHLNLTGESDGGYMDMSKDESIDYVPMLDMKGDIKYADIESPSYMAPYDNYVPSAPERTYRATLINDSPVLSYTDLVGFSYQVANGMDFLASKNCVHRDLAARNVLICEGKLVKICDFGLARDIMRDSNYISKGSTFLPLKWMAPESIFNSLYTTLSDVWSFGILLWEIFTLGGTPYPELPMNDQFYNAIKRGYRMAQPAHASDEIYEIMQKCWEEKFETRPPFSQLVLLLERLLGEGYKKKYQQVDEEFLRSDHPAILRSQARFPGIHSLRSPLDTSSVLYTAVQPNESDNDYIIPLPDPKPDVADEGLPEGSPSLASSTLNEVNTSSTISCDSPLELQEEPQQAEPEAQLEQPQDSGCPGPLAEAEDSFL
Epidermal growth factor receptor, sequence (P00533 whole entry): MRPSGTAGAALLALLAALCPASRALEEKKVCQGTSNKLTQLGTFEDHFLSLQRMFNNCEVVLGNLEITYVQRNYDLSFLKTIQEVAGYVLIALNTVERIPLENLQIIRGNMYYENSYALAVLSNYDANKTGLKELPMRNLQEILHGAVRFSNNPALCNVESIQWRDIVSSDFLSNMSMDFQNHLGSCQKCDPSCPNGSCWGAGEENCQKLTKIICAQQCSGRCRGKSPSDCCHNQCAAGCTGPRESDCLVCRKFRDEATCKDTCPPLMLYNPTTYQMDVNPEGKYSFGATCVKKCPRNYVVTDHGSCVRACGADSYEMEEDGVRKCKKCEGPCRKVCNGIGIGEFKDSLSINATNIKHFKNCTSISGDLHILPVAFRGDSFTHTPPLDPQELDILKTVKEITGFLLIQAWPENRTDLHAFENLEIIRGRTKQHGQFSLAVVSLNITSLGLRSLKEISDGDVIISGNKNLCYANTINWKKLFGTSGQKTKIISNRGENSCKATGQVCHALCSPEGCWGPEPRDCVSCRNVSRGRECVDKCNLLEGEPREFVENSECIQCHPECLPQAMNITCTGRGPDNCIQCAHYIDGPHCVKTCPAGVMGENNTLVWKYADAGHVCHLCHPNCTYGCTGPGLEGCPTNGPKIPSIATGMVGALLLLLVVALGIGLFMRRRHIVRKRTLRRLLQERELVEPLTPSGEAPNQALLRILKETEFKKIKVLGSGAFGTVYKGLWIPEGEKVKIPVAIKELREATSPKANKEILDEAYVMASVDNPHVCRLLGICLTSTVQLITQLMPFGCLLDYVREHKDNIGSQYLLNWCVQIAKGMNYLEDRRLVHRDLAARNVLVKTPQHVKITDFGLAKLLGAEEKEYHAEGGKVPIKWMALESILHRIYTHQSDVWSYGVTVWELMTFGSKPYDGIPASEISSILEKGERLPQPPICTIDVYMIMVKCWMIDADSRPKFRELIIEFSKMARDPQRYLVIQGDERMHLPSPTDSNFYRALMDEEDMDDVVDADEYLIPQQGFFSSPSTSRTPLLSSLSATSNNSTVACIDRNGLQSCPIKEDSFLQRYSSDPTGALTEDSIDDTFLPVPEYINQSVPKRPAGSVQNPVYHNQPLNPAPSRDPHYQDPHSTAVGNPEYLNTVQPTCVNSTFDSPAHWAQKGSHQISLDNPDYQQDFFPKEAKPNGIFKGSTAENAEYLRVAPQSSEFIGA
Proto-oncogene tyrosine-protein kinase Src (Homo sapiens, UniProt P12931), sequence (P12931 2-536 limits assumed): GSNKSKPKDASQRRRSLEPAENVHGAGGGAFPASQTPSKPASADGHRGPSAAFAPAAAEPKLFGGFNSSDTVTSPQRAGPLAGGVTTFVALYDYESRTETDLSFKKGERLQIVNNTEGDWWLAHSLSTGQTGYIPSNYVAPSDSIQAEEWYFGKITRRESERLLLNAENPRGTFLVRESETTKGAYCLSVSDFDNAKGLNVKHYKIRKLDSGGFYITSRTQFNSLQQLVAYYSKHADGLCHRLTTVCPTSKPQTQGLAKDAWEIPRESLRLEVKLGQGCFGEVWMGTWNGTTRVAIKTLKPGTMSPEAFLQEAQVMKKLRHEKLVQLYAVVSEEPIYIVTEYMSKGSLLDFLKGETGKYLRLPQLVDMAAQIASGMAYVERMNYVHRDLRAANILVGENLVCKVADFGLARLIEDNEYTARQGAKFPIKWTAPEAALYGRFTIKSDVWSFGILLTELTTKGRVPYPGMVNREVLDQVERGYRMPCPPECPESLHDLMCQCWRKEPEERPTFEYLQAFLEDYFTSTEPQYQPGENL

Question: Which results are given for Cn1c(=O)c(-c2c(Cl)cccc2Cl)cc2cnc(Nc3ccccc3)nc21?
Answer: Weight change (C6 [1]): Weight gain; IC50 (C6 [2]): 2900 nM; IC50 (C6 [3]): 1100 nM; IC50 (C6 [4]): 1800 nM; IC50 (C6 [5]): 2900 nM; IC50 (C6 [6]): 1100 nM; IC50 (C6 [7]): 1800 nM; IC50 [8]: 38 nM; T-C (C6 [9]): -1.1 days; T-C (COLO 205 [10]): -3.2 days; Weight change (COLO 205 [11]): -2 g; IC50 [12]: 260 nM; Weight change (SK-OV-3 [13]): -2 g; T-C (HT-29 [14]): 1.1 days; Net cell kill (HT-29 [15]): -0.5 log10; Weight change (HT-29 [16]): -2 g; T-C (SK-OV-3 [17]): -0.4 days; IC50 (NIH3T3): 105 nM and 410 nM; IC50 [18]: 400 nM; IC50 [19]: 400 nM; IC50 [20]: 38 nM; IC50 [21]: 20 nM; IC50 [22]: 20 nM; IC50 [23]: 17 nM; T-C (Mus musculus [24]): 1.7 days; IC50 [25]: 20 nM; Net cell kill (Mus musculus [26]): -2.1 log10
